Reference: ChEMBL document CHEMBL1134325, “Diaminoindanes as microsomal triglyceride transfer protein inhibitors” (J Med Chem, 2001)
Values joined by “and” are separate entries in the source; they are usually repeats but may differ in a detail not shown here. Equal entries are not always repeated.

Experiments:
[1] = system: Canis familiaris; assay: Inhibition of plasma total triglycerides in the normolipidemic dogs after day 3 of oral administration of 10 mg/kg/day.; assay type: functional, Canis lupus familiaris
[2] = system: Rattus norvegicus; assay: Inhibition of total cholesterol in normolipidemic rats after 2 hr of 10 mg/kg oral dosing; assay type: functional
Method in brief: (§1)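 Overnight-fasted normolipidemic rats received a single oral dose in cornstarch vehicle. Blood was drawn at 2, 6 and 24 h post-dose and assayed for triglycerides and total cholesterol, with free access to food after the 6 h sample. Value is mean percent inhibition versus a separate vehicle-treated group, unpaired t test p < 0.05, NS = no significant change, N = 6.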

[3] = system: Rattus norvegicus; assay: Inhibition of plasma triglycerides in normolipidemic rats after 6 hr of 50 mg/kg oral dosing; assay type: functional; method in brief: as §1
[4] = system: Rattus norvegicus; assay: Inhibition of plasma triglycerides in normolipidemic rats after 2 hr of 50 mg/kg oral dosing; assay type: functional; method in brief: as §1
[5] = system: Canis familiaris; assay: Inhibition of plasma total cholesterol in the normolipidemic dogs after day 2 of oral administration of 5 mg/kg/day.; assay type: functional, Canis lupus familiaris
Method in brief: (§2)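 Normolipidemic dogs dosed once daily for 4 days by oral gavage, compound suspended in cornstarch vehicle. Plasma sampled 24 h after dosing on days 0, 2, 3 and 4, assayed for triglycerides and total cholesterol (mg/dL). Mean percent inhibition versus day-0 level is given for treated dogs; n = 6 per group; significance by one-way ANOVA, p < 0.05.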

[6] = system: Canis familiaris; assay: Inhibition of plasma total cholesterol in the normolipidemic dogs after day 3 of oral administration of 10 mg/kg/day.; assay type: functional, Canis lupus familiaris; method in brief: as §2
[7] = system: Rattus norvegicus; assay: Inhibition of total cholesterol in normolipidemic rats after 24 hr of 10 mg/kg oral dosing; no significant change; assay type: functional, organism-based; parameters: dose 10 mg/kg; method in brief: as §1
[8] = system: Rattus norvegicus; assay: Inhibition of total cholesterol in normolipidemic rats after 6 hr of 10 mg/kg oral dosing; assay type: functional; method in brief: as §1
[9] = system: Canis familiaris; assay: Inhibition of plasma total triglycerides in the normolipidemic dogs after day 0 of oral administration of 5 mg/kg/day.; assay type: functional, Canis lupus familiaris; method in brief: as §2
[10] = system: Rattus norvegicus; assay: Inhibition of plasma triglycerides in normolipidemic rats after 24 h of 50 mg/kg oral dosing; no significant change; assay type: functional, organism-based; parameters: dose 50 mg/kg; method in brief: as §1
[11] = system: Canis familiaris; assay: Inhibition of plasma total cholesterol in the normolipidemic dogs after day 4 of oral administration of 10 mg/kg/day. Values in the parentheses indicate mean percent inhibition for drug treated dogs.; assay type: functional, Canis lupus familiaris; method in brief: as §2
[12] = system: Rattus norvegicus; assay: Inhibition of plasma triglycerides in normolipidemic rats after 2 hr of 10 mg/kg oral dosing; assay type: functional; method in brief: as §1
[13] = system: Rattus norvegicus; assay: Inhibition of plasma triglycerides in normolipidemic rats after 24 hr of 10 mg/kg oral dosing; no significant change; assay type: functional, organism-based; parameters: dose 10 mg/kg; method in brief: as §1
[14] = system: Rattus norvegicus; assay: Inhibition of plasma triglycerides in normolipidemic rats after 6 hr of 10 mg/kg oral dosing; assay type: functional; method in brief: as §1
[15] = system: Canis familiaris; assay: Inhibition of plasma total triglycerides in the normolipidemic dogs after day 2 of oral administration of 10 mg/kg/day.; assay type: functional, Canis lupus familiaris; method in brief: as §2
[16] = system: Canis familiaris; assay: Inhibition of plasma total cholesterol in the normolipidemic dogs after day 2 of oral administration of 10 mg/kg/day.; assay type: functional, Canis lupus familiaris; method in brief: as §2
[17] = system: Canis familiaris; assay: Inhibition of plasma total triglycerides in the normolipidemic dogs after day 3 of oral administration of 5 mg/kg/day.; assay type: functional, Canis lupus familiaris
[18] = system: Canis familiaris; assay: Inhibition of plasma total cholesterol in the normolipidemic dogs after day 4 of oral administration of 5 mg/kg/day. Values in the parentheses indicate mean percent inhibition for drug treated dogs.; assay type: functional, Canis lupus familiaris; method in brief: as §2
[19] = system: Canis familiaris; assay: Inhibition of plasma total cholesterol in the normolipidemic dogs after day 3 of oral administration of 5 mg/kg/day.; assay type: functional, Canis lupus familiaris; method in brief: as §2
[20] = system: Rattus norvegicus; assay: (§3) Inhibition of total cholesterol in normolipidemic rats after 24 hr of 50 mg/kg oral dosing; assay type: functional; method in brief: as §1
[21] = system: Canis familiaris; assay: Inhibition of plasma total triglycerides in the normolipidemic dogs after day 4 of oral administration of 5 mg/kg/day.; assay type: functional, Canis lupus familiaris
[22] = system: Canis familiaris; assay: Inhibition of plasma total triglycerides in the normolipidemic dogs after day 0 of oral administration of 10 mg/kg/day.; assay type: functional, Canis lupus familiaris; method in brief: as §2
[23] = system: Rattus norvegicus; assay: Inhibition of total cholesterol in normolipidemic rats after 2 hr of 50 mg/kg oral dosing; assay type: functional; method in brief: as §1
[24] = system: Canis familiaris; assay: Inhibition of plasma total cholesterol in the normolipidemic dogs after day 0 of oral administration of 5 mg/kg/day.; assay type: functional, Canis lupus familiaris; method in brief: as §2
[25] = system: Canis familiaris; assay: Inhibition of plasma total triglycerides in the normolipidemic dogs after day 4 of oral administration of 10 mg/kg/day. Values in the parentheses indicate mean percent inhibition for drug treated dogs.; assay type: functional, Canis lupus familiaris
[26] = system: Canis familiaris; assay: Inhibition of plasma total cholesterol in the normolipidemic dogs after day 0 of oral administration of 10 mg/kg/day.; assay type: functional, Canis lupus familiaris; method in brief: as §2
[27] = molecular target: T1, Microsomal triglyceride transfer protein large subunit (Homo sapiens, UniProt P55157); assay: In vitro inhibitory activity against MTP using MTP transfer assay
T1 sequence (P55157 whole entry): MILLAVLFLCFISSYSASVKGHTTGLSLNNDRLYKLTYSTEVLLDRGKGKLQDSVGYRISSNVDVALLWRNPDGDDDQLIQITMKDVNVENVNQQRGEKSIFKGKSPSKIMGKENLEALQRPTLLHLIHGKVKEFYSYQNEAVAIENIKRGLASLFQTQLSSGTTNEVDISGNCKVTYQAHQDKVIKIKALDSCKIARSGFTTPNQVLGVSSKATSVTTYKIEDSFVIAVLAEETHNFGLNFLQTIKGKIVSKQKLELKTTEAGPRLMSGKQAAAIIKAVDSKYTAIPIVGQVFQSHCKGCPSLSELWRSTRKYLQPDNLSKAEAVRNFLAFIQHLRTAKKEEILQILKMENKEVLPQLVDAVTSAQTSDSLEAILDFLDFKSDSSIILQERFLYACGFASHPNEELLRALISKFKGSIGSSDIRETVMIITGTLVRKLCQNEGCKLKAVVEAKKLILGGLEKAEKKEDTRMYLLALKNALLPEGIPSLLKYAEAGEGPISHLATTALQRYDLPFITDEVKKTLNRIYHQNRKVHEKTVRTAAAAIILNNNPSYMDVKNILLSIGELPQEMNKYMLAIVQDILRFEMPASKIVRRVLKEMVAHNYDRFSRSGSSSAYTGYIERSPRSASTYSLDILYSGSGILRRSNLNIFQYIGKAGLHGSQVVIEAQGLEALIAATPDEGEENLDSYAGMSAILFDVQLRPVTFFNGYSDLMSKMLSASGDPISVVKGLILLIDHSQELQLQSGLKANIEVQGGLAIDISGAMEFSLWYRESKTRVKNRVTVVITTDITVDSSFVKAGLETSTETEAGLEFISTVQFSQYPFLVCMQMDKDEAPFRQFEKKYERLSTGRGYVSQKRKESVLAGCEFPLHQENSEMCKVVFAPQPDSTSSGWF

[28] = system: Rattus norvegicus; assay: Inhibition of total cholesterol in normolipidemic rats after 6 hr of 50 mg/kg oral dosing; assay type: functional; method in brief: as §1
[29] = system: Canis familiaris; assay: Inhibition of plasma total triglycerides in the normolipidemic dogs after day 2 of oral administration of 5 mg/kg/day.; assay type: functional, Canis lupus familiaris; method in brief: as §2
[30] = system: Rattus norvegicus; assay: Inhibition of plasma triglycerides in normolipidemic rats after 6 h of […] mg/kg oral dosing; no significant change; assay type: functional, organism-based; parameters: dose 50 mg/kg
[31] = system: Rattus norvegicus; assay: Inhibition of total cholesterol in normolipidemic rats after 6 h of […] mg/kg oral dosing; no significant change; assay type: functional, organism-based; parameters: dose 50 mg/kg
[32] = system: Rattus norvegicus; assay: Inhibition of total cholesterol in normolipidemic rats after 24 hr of 50 mg/kg oral dosing; no significant change; assay type: functional, organism-based; parameters: dose 50 mg/kg; method in brief: as §1
[33] = system: Rattus norvegicus; assay: Inhibition of plasma triglycerides in normolipidemic rats after 2 hr of 50 mg/kg oral dosing; no significant change; assay type: functional, organism-based; parameters: dose 50 mg/kg; method in brief: as §1
[34] = system: Rattus norvegicus; assay: Inhibition of total cholesterol in normolipidemic rats after 2 hr of 50 mg/kg oral dosing; no significant change; assay type: functional, organism-based; parameters: dose 50 mg/kg; method in brief: as §1
[35] = system: Canis familiaris; assay: Inhibition of plasma total triglycerides in the normolipidemic dogs after day 4 of oral administration of 5 mg/kg/day; assay type: functional, Canis lupus familiaris
[36] = system: Canis familiaris; assay: Inhibition of plasma total cholesterol in the normolipidemic dogs after day 2 of oral administration of 5 mg/kg/ day.; assay type: functional, Canis lupus familiaris; method in brief: as §2
[37] = system: Rattus norvegicus; assay: Inhibition of total cholesterol in normolipidemic rats after 6 hr of 5 mg/kg oral dosing; assay type: functional; conditions: 5 mg/kg; method in brief: as §1
[38] = system: Rattus norvegicus; assay: Inhibition of total cholesterol in normolipidemic rats after 24 hr of 5 mg/kg oral dosing; no significant change; assay type: functional, organism-based; parameters: dose 5 mg/kg; method in brief: as §1
[39] = system: Rattus norvegicus; assay: Inhibition of plasma triglycerides in normolipidemic rats after 24 hr of 50 mg/kg oral dosing; assay type: functional; method in brief: as §1
[40] = system: Rattus norvegicus; assay: Inhibition of total cholesterol in normolipidemic rats after 2 h of 5 mg/kg oral dosing; assay type: functional; conditions: 5 mg/kg; method in brief: as §1
[41] = system: Canis familiaris; assay: Inhibition of plasma total cholesterol in the normolipidemic dogs after day 4 of oral administration of 5 mg/kg/day; assay type: functional, Canis lupus familiaris; method in brief: as §2
[42] = system: Rattus norvegicus; assay: as §3; assay type: functional, organism-based; parameters: dose 50 mg/kg; method in brief: as §1

Compound	Reduction [2] [%]	NS [7]	Reduction [8] [%]	Lipid level [9] [mg/dL]	NS [10]	Reduction [12] [%]	NS [13]	Reduction [14] [%]	Lipid level [17] [mg/dL]	Lipid level [19] [mg/dL]	Lipid level [24] [mg/dL]	IC50 [27] [nM]	Lipid level [29] [mg/dL]	NS [30]	NS [31]	NS [33]	NS [34]	other results
Cc1cccc(C(=O)Nc2ccc3c(c2)C[C@@H](NCc2ccccn2)C3)c1-c1ccc(C(F)(F)F)cc1	34	no significant change	35	36	no significant change	86	no significant change	47	41	<99	130	100	38	–	–	–	–	Lipid level [1]: <27 mg/dL; Reduction [3]: 88%; Reduction [4]: 91%; Lipid level [5]: <110 mg/dL; Lipid level [6]: <54 mg/dL; Lipid level [11]: <36 mg/dL; Lipid level [15]: <26 mg/dL; Lipid level [16]: <69 mg/dL; Lipid level [18]: <94 mg/dL; Reduction [20]: 29%; Lipid level [21]: 32 mg/dL; Lipid level [22]: 46 mg/dL; Reduction [23]: 40%; Lipid level [25]: <23 mg/dL; Lipid level [26]: 125 mg/dL; Reduction [28]: 57%
O=C(Nc1ccc2c(c1)C[C@@H](NS(=O)(=O)c1ccccc1)C2)c1ccccc1-c1ccc(C(F)(F)F)cc1	–	–	–	–	no significant change	–	–	–	–	–	–	650	–	no significant change	no significant change	no significant change	no significant change	NS [32]: no significant change
Cc1cccc(C(=O)Nc2ccc3c(c2)C[C@H](NS(=O)(=O)c2cccs2)C3)c1-c1ccc(C(F)(F)F)cc1	26	no significant change	39	31	–	83	no significant change	56	<24	<72	120	50	<24	–	–	–	–	Lipid level [35]: <20 mg/dL; Reduction ([3]; 50 mg/kg): 83% and 56%; Lipid level [36]: <81 mg/dL; Reduction ([4]; 50 mg/kg): 88% and 83%; Reduction [37]: 50% and 34%; NS [38]: no significant change; Reduction [39]: 76%; Reduction [40]: 25% and 23%; Lipid level [41]: <70 mg/dL
COC(=O)NCCC1Cc2ccc(NC(=O)c3cccc(C)c3-c3ccc(C(F)(F)F)cc3)cc2C1 (centres undefined)	–	–	–	–	no significant change	–	–	–	–	–	–	70	–	no significant change	no significant change	no significant change	no significant change	NS [42]: no significant change
